Only some compounds are listed: those with a hit (about 2.3% of all), similar ones and a draw of the others.
TRPC6 inh: mouse TRPC6 channel inhibition | Q61143 | HEK293-TRPC6, membrane potential dye, ACh-evoked depolarization; hits give low values | B-score at 10 µM | 310,000 compounds, 1.1% hits | AID 2553;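 active = B-score under library mean minus 3 SD, initial fluorescence not abnormally high, positive integrated signal ratio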;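 also: B-score derived from integrated fluorescence ratio over the kinetic read; more negative B-score means stronger inhibition of depolarization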
Target sequence (Q61143 whole entry, looked up): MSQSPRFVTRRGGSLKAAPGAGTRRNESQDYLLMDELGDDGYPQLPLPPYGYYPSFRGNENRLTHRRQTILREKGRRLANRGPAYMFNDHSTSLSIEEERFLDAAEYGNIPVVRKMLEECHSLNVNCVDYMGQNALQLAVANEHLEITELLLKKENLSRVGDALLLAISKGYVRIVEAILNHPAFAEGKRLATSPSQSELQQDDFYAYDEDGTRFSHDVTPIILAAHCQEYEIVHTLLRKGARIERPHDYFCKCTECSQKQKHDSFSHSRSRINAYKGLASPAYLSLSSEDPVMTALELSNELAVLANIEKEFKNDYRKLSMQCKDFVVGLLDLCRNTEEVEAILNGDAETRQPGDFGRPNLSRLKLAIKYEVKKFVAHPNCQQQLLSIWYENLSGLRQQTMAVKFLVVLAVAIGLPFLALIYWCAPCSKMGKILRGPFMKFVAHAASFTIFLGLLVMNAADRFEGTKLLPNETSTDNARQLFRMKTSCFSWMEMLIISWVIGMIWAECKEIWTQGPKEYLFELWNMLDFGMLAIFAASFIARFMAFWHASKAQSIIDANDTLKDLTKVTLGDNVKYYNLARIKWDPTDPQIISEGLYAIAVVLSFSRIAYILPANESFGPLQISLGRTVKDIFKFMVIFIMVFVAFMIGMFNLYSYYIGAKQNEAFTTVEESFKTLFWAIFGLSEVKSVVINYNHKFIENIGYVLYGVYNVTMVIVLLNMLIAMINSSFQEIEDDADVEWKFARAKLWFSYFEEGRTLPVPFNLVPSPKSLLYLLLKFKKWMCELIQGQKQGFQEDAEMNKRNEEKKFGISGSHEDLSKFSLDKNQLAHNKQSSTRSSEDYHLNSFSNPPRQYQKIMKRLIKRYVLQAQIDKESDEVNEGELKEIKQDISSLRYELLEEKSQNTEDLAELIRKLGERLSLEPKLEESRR
TRPC4 act: opens the mouse TRPC4 cation channel; Q9QUQ5; HEK293 TRPC4beta/mu-opioid, Fluo4 calcium fluorescence; hits give high values; B-score at 10 µM; 310,000 compounds, 0.49% hits; AID 2237;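 active = B-score above 5 SD of library B-scores, and initial fluorescence ratio not above library mean plus 5 SD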;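 also: positive B-score marks a calcium rise read as TRPC4 activation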
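Material: TRPC4beta and mu-opioid receptor HEK293 stable cells | Incubation: 45 min room-temperature Fluo4 loading, 110 s read | Detection: Kinetic Fluo4 calcium fluorescence | Measure: Integrated baseline-normalised fluorescence ratio, converted to per-well B score | Benchmarks: Low control buffer alone, high control maximal DAMGO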
Yeast superoxide: lowers age-related superoxide in aged yeast cells; S. cerevisiae aged cells, superoxide DHE fluorescence; hits give low values; superoxide response (% of plate mean), % at 10 µM; 330,000 compounds, 0.18% hits; AID 2690;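 active = superoxide response under a set limit, about three screen SD below normal, cut at about 65% in these data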;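 also: yeast aged for seven days with compound at 30 °C before DHE staining; 100% = average MFI of all compound-treated wells on the plate with controls excluded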
TRPC4 potent: allosteric potentiators of mouse TRPC4 channel | Q9QUQ5 | HEK293 TRPC4beta/mu-opioid, DAMGO EC20, Fluo-4 Ca2+ flux; hits give high values | B-score at 10 µM | 310,000 compounds, 0.42% hits | AID 2227;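 active = B-score of calcium response area above 5 SD of library B-scores, with initial fluorescence ratio within 5 SD of library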;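 also: B-score of integrated fluorescence ratio over time as area under calcium response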
TRPC6 activator: mouse TRPC6 channel activation; Q61143; HEK293-TRPC6 membrane potential dye fluorescence; hits give high values; B-score at 10 µM; 310,000 compounds, 0.13% hits; AID 2550;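 active = B-score of the integrated fluorescence ratio above library mean plus 3 SD, and starting fluorescence ratio within library mean plus 5 SD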;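 also: higher score means more depolarization so channel activation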
TRPC4 block: inhibitors of mouse TRPC4 channel | Q9QUQ5 | HEK293 TRPC4beta/mu-opioid, DAMGO-evoked Fluo4 calcium flux; hits give low values | B-score at 10 µM | 300,000 compounds, 0.39% hits | AID 2247;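 active = B-score over 3 SD under the library average, no early fluorescence shift, positive overall ratio signal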
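Signal: kinetic Fluo4 fluorescence imaging of calcium influx. Material: stable TRPC4beta/mu-opioid receptor HEK293 cells. Probe or stimulus: DAMGO in two steps, submaximal then maximal.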
Starred values were filed as active, the others as inactive; i = inactive; · = no result shown.

SMILES | TRPC6 inh | TRPC4 act | Yeast superoxide | TRPC4 potent | TRPC6 activator | TRPC4 block
CC12CCC3C(CC=C4CC(O)CCC43C)C1C/C(=C\N1CCCC1)C2=O (configuration not stated) | i | i | · | i | i | i
CC(=O)OC1(c2ccccc2)CCN(C2CCCCC2)CC1C (configuration not stated) | i | i | 94 | i | i | -6*
COC(C)(C)CCCC(C)C/C=C/C(C)=C/C(=O)OC(C)C (configuration not stated) | · | · | 112 | · | · | ·
Cc1ccccc1CN1CCNCC1 | i | i | 108 | 15* | i | i
COc1ccc(OC)c(NP(=O)(Oc2ccccc2)Oc2ccccc2)c1 | i | i | 96 | 10* | i | i
C=CCn1c(O)c(C(C)=NC2CCN(Cc3ccccc3)CC2)c(=O)[nH]c1=O | i | i | 92 | i | i | i
COC(=O)C1=C(c2ccc(F)cc2OCc2ccccc2)C[C@@H]2CC[C@H]1N2C(=O)NCCCc1ccccc1 | · | · | 90 | · | · | ·
CCOC(=O)C1SC2(C(F)F)CC1(O)c1c(c(OC)c3occc3c1OC)O2 (configuration not stated) | i | i | 112 | i | i | i
Cc1c(N)c(C)c([N+](=O)[O-])c(C)c1[N+](=O)[O-] | i | i | 115 | i | i | -6*
COc1ccc(OC)c(N2C(=O)/C(=C/c3ccco3)C(=O)NC2=S)c1 | i | i | 101 | 10* | i | i
COc1ccc(CCNCc2ccccc2)cc1 | i | i | 93 | i | i | i
CC(C)CN(CC(C)C)c1ccc(C=C2C(=O)NC(=S)NC2=O)cc1[N+](=O)[O-] | i | i | 93 | i | i | -7*
CCOC(=O)C(O)(c1ccc(N(C)C(=O)COc2ccccc2)cc1)C(F)(F)F (configuration not stated) | i | i | 94 | i | i | i
CC1CC(C)CN(CC(=O)c2ccc(OC(F)F)cc2)C1 (configuration not stated) | i | 52* | 90 | i | i | i
CCOC(=O)C1(CCc2ccccc2)CCN(Cc2csc(C(C)=O)c2)CC1 | i | 49* | 99 | i | i | i
COC(=O)C1=C(c2cc3ccccc3s2)C[C@@H]2CC[C@H]1N2C(=O)NCc1ccccc1 | i | i | 100 | i | i | i
COc1ccc(NP(=O)(Nc2ccc(OC)cc2)Oc2ccccc2)cc1 | i | i | 98 | 12* | i | i
Nc1ccc(Cl)cc1C(=O)c1ccccc1Cl | i | i | 96 | 34* | i | i
Cc1ccccc1Cc1c(C)nc2nc(SCC(=O)N3CCC4(CC3)OCCO4)nn2c1C | i | i | 108 | i | i | i
Cc1ccc(Cl)cc1N1CCN(CCN)CC1 | i | 155* | 117 | i | i | i
CNc1ccc2oc(C[C@H]3O[C@@]4(CC[C@H]3C)O[C@H]([C@H](C)C(=O)c3ccc[nH]3)[C@H](C)C[C@H]4C)nc2c1C(=O)O | i | 148* | 113 | i | i | i
Cc1ccc(N)c(N)c1 | · | · | 102 | · | · | ·
COc1ccc(C(CNC(=O)Cc2ccc(Cl)c(Cl)c2)N(C)C)cc1 (configuration not stated) | i | 173* | 95 | i | i | i
Cc1cc(N2CCNCC2)nc2ccccc12 | i | i | 103 | 13* | i | i
CCOC(=O)C1(CCc2ccccc2)CCN(Cc2cccc3c2OCO3)CC1 | i | i | 99 | i | i | -6*
SMILES | TRPC6 inh | TRPC4 act | Yeast superoxide | TRPC4 potent | TRPC6 activator | TRPC4 block
NC(Cc1ccccc1)c1nc(-c2ccccc2)no1 (configuration not stated) | i | i | 107 | i | i | i
O=C1NC(=S)N(c2ccc(F)cc2)C(=O)/C1=C/c1ccco1 | i | i | 91 | i | i | i
Cn1c(N2CCNCC2)nc2ccccc21 | i | 105* | 87 | i | i | i
CN1C2CCC1CC(OC(=O)c1cc(Cl)cc(Cl)c1)C2 (configuration not stated) | i | i | 113 | 13* | i | i
Clc1ccc(CN2CCNCC2)cc1 | i | 54* | 98 | i | i | i
COc1cc(OC)c(OC)cc1C=O | · | · | 93 | · | · | ·

High-throughput results: PubChem, several laboratories
